# Data as given in ChEMBL document CHEMBL4725282, “Discovery of a Conformationally Constrained Oxazolidinone with Improved Safety and Efficacy Profiles for the Treatment of Multidrug-Resistant Tuberculosis” (J Med Chem, 2020).
# pIC50: −log10 of the molar value.
# Columns and labels:
# [1] = Genotoxicity in CHO-WBL cells assessed as chromosome aberration at 20 to 150 ug/ml incubated for 3 hrs followed by compound washout and measured after 17 hrs in absence of S9 fraction by Giemsa staining based; type: toxicity, cell-based, Cricetulus griseus; conditions: chinese hamster, dose 20-150 µg/ml
# Method in brief: (§1)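 CHO-WBL cells in McCoy's 5A with 10% FBS, seeded 20-24 h before treatment. Compound in DMSO, with or without serum-free S-9 mix. Treatment either 3 h, then HBSS wash and 17 h further culture, or 20 h; harvest at 20 h from treatment start. Colcemid 0.1 μg/mL for the final 2 h, hypotonic KCl, methanol:acetic acid fixation, Giemsa stain. 300 metaphases per concentration (150 per duplicate flask) scored.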
# [2] = Toxicity in male Sprague-Dawley rat assessed as change in mean corpuscular hemoglobin at 450 mg/kg/day, po administered for 4 weeks followed by 2 week recovery period (Rvb =18.3 +/- 0.4 pg); type: organism-based; conditions: in vivo, 672 h
# [3] = Toxicity in female Sprague-Dawley rat assessed as change in mean corpuscular hemoglobin at 450 mg/kg/day, po administered for 4 weeks followed by 2 week recovery period (Rvb =18.5 +/- 0.6 pg); type: organism-based; conditions: in vivo, 672 h
# [4] = Toxicity in male Sprague-Dawley rat assessed as ophthalmic changes at 50 to 450 mg/kg/day, po administered for 4 weeks followed by 2 week recovery period; type: organism-based; conditions: in vivo, 1008 h, dose 50-450 mg/kg/day, time 6 weeks
# [5] = Clearance in Balb/c mouse at 2.5 mg/kg, iv by LC-MS/MS analysis; type: ADME, organism-based; conditions: in vivo
# Method in brief: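 Female BALB/c mice (20–25 g), five per route. Oral dose 25 mg/kg in 0.5% carboxymethyl cellulose; i.v. dose 2.5 mg/kg in 10% DMSO/physiological saline. Blood sampled 5 min–72 h after p.o. and 2 min–48 h after i.v. Analyte quantified by LC/MS/MS (ESI positive, C18, isocratic methanol/water). Parameters from non-compartmental analysis.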
# [6] = Toxicity in male Sprague-Dawley rat assessed as change in mean corpuscular volume at 50 mg/kg/day, po administered for 4 weeks followed by 2 week recovery period (Rvb =57.5 +/- 2.0 fL); type: organism-based; conditions: in vivo, 672 h
# [7] = Toxicity in female Sprague-Dawley rat assessed as change in neutrophil level at 50 mg/kg/day, po administered for 4 weeks followed by 2 week recovery period (Rvb =18.5 +/- 5.3 %); type: organism-based; conditions: in vivo, 672 h
# [8] = Toxicity in male Sprague-Dawley rat assessed as change in white blood cell count at 150 mg/kg/day, po administered for 4 weeks followed by 2 week recovery period (Rvb =6.12 +/- 1.10 10^9/L); type: organism-based; conditions: in vivo, 672 h
# Method in brief: (§2)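 SD rats aged 6-7 weeks, 24 per group (12 female, 12 male): vehicle, 50, 150 or 450 mg/kg/day given orally once daily for 4 weeks, then 2-week recovery. 8 per sex per group dissected after the last dose and 4 per sex after 14-day recovery. Hematology included WBC count, reported as mean ± SD (n = 12), compared with vehicle.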
# [9] = Toxicity in female Sprague-Dawley rat assessed as effect on food consumption at 50 to 450 mg/kg/day, po administered for 4 weeks followed by 2 week recovery period measured at 1 week interval; type: organism-based; conditions: in vivo, 672 h, dose 50-450 mg/kg/day
# Method in brief: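 SD rats, 6-7 weeks old (96 in total), split into vehicle, 50, 150 and 450 mg/kg/day groups of 12 females and 12 males each, given oral doses once daily for 4 weeks, then 2 weeks of recovery. Mortality, body weight, food intake, eyes, urine and neuropsychic signs were observed. Organ and bone marrow histopathology was done on 8 rats per sex per group after the last dose and on the remaining 4 per sex after 14 days of recovery.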
# [10] = Toxicity in female Sprague-Dawley rat assessed as abnormalities in urine at 50 to 450 mg/kg/day, po administered for 4 weeks measured within last 7 days of treatment period; type: organism-based; conditions: in vivo, 672 h, dose 50-450 mg/kg/day
# Method in brief: (§3)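 SD rats, 6-7 weeks, 12 male and 12 female per group. Oral dosing once daily at 50, 150 or 450 mg/kg/day or vehicle for 4 weeks, then 2-week recovery. 8 per sex dissected after last dose, remaining 4 per sex after 14-day recovery. Body weight, urine, food intake and clinical signs monitored.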
# [11] = Toxicity in male Sprague-Dawley rat assessed as change in red blood cell count at 150 mg/kg/day, po administered for 4 weeks followed by 2 week recovery period (Rvb =7.86 +/- 0.32 10^12/L); type: organism-based; conditions: in vivo, 672 h
# [12] = Toxicity in male Sprague-Dawley rat assessed as change in platelet count at 150 mg/kg/day, po administered for 4 weeks followed by 2 week recovery period (Rvb =1077 +/- 117 10^9/L); type: organism-based; conditions: in vivo, 672 h
# [13] = Toxicity in female Sprague-Dawley rat assessed as change in red blood cell count at 50 mg/kg/day, po administered for 4 weeks followed by 2 week recovery period (Rvb =7.32 +/- 0.20 10^12/L); type: organism-based; conditions: in vivo, 672 h
# [14] = Toxicity in female Sprague-Dawley rat assessed as change in reticulocyte level at 50 mg/kg/day, po administered for 4 weeks followed by 2 week recovery period (Rvb =2.85 +/- 0.53 %); type: organism-based; conditions: in vivo, 672 h
# [15] = Toxicity in male Sprague-Dawley rat assessed as change in white blood cell count at 50 mg/kg/day, po administered for 4 weeks followed by 2 week recovery period (Rvb =6.12 +/- 1.10 10^9/L); type: organism-based; conditions: in vivo, 672 h; method in brief: as §2
# [16] = Toxicity in male Sprague-Dawley rat assessed as change in hemoglobin count at 450 mg/kg/day, po administered for 4 weeks followed by 2 week recovery period (Rvb =144 +/- 5 g/L); type: organism-based; conditions: in vivo, 672 h
# [17] = Toxicity in male Sprague-Dawley rat assessed as changes in neuropsychic symptoms at 50 to 450 mg/kg/day, po administered for 4 weeks measured during last 24 hrs of treatment period; type: organism-based; conditions: in vivo, 672 h, dose 50-450 mg/kg/day
# [18] = Toxicity in female Sprague-Dawley rat assessed as abnormalities in urine at 50 to 450 mg/kg/day, po administered for 4 weeks followed by 2 week recovery period measured within last 7 days of recover period; type: organism-based; conditions: in vivo, 672 h, dose 50-450 mg/kg/day; method in brief: as §3
# [19] = Toxicity in male Sprague-Dawley rat assessed as change in mean corpuscular volume at 450 mg/kg/day, po administered for 4 weeks followed by 2 week recovery period (Rvb =57.5 +/- 2.0 fL); type: organism-based; conditions: in vivo, 672 h
# Cytochrome P450 3A4 = Cytochrome P450 3A4 (Homo sapiens, UniProt P08684); assay: Inhibition of CYP3A4 in human liver microsomes after 20 mins by LC-MS/MS analysis; type: ADME
# Method in brief: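 Human liver microsomes (0.2 mg/mL) in phosphate buffer, 20 min incubation with compound at 0.1-50 μM alongside isoform-specific substrates and a positive control. Substrate remaining monitored by LC-MS/MS at each concentration; IC50 derived.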
# [20] = Genotoxicity in CHO-WBL cells assessed as chromosome aberration at 90 to 397.1 ug/ml incubated for 3 hrs followed by compound washout and measured after 17 hrs in absence of S9 fraction by Giemsa staining based; type: toxicity, cell-based, Cricetulus griseus; conditions: chinese hamster, dose 90-397.1 µg/ml; method in brief: as §1
# [21] = Genotoxicity in CHO-WBL cells assessed as chromosome aberration at 90 to 397.1 ug/ml measured after 20 hrs in presence of S9 fraction by Giemsa staining based; type: toxicity, subcellular, Cricetulus griseus; conditions: chinese hamster, s9, 20 h, dose 90-397.1 µg/ml; method in brief: as §1
# Sequence of Cytochrome P450 3A4 (P08684 whole entry, canonical isoform): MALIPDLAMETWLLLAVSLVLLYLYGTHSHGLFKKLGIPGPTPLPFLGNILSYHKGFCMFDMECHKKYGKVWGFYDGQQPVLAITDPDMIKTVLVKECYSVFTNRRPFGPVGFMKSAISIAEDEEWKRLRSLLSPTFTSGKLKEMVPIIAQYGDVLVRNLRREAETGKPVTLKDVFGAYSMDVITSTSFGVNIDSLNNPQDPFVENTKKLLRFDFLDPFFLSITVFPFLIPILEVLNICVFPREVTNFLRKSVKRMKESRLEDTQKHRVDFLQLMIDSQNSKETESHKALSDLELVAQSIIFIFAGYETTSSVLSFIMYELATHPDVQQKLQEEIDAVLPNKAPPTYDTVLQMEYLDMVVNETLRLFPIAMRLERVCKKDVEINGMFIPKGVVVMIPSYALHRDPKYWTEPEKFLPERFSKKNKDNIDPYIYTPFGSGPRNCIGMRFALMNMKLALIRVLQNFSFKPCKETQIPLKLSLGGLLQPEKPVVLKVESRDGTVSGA
smiles,measurement,setting,value
CC(=O)NC[C@@H]1OC(=O)N2c3cc(F)c(N4CCSCC4)cc3OC[C@@H]12,Activity,[1],Non-Toxic
same,Activity,[2],18.7 pg
same,Activity,[3],18.7 pg
same,Activity,[4],Non-Toxic
same,clearance,[5],36.5 mL/min/kg
same,Activity,[6],59.7 fL
same,Activity,[7],14.8%
same,Activity,[8],6.11 10^9/L
same,Activity,[9],Non-Toxic
same,Activity,[10],Non-Toxic
same,Activity,[11],7.62 10^12/L
same,Activity,[12],998 10^9/L
same,Activity,[13],6.85 10^12/L
same,Activity,[14],3.25%
same,Activity,[15],6.22 10^9/L
same,Activity,[16],139 g/L
same,Activity,[17],Non-Toxic
same,Activity,[18],Non-Toxic
same,Activity,[19],58.7 fL
same,pIC50,Cytochrome P450 3A4,< 4.30
CC(=O)NC[C@@H]1OC(=O)N2c3cc(F)c(N4CC[S+]([O-])CC4)cc3OC[C@@H]12,Activity,[20],Non-Toxic
same,Activity,[21],Non-Toxic
